Test results published in paper PMC7147967 (Nature nanotechnology, 2020).

Columns and labels:
[1] = molecular target: Soluble extracellular domain of HER2 protein (Homo sapiens, UniProt P04626); experiment: Fibrillar transformation of NPs on interaction with HER2 protein; conditions: TEM/DLS, over 24 h, HER2 protein/peptide ligand 1:1000
Summary of the method: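 Soluble HER2 extracellular domain (HEK 293-expressed) was added to fresh nanoparticles (99% water, 20 μM) at a HER2/peptide ligand ratio of 1:1000. At 0.5, 6 and 24 h, samples were taken for DLS size and zeta potential, CD, and TEM with uranyl acetate staining. Bis-pyrene AIE fluorescence was followed over time to track transformation.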

[2] = test system: MCF-7/C6 HER2+ breast cancer; experiment: In vivo therapeutic effect, MCF-7/C6 xenograft; parameters: species or system Balb/c nude mice; conditions: 8 mg/kg i.v., 8 times q.o.d., n = 8 per group
Summary of the method: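 Balb/c nude mice bearing s.c. flank MCF-7/C6 tumours (5×10^6 cells) were randomised into five groups 10 days after inoculation. Groups received PBS or test nanoparticles i.v. every 48 h. Tumour volume and body weight were measured twice weekly over the 40-day treatment, and survival was followed. Data are mean ± s.d.; t-test or ANOVA.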

MCF-7/C6 tumour tissue = experiment: Tumour tissue analysis after three injections; format: in vivo, Balb/c nude mice; conditions: 3 consecutive q.o.d. injections, 8 mg/kg, n = 6
Summary of the method: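 MCF-7/C6 tumour-bearing Balb/c nude mice were sacrificed after three i.v. injections given every other day. Excised tumours were processed for H&E staining, Ki-67 staining, fluorescence imaging of sections and high-magnification TEM.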

[3] = Size of nanoparticles by DLS and TEM; format: physicochemical; conditions: fresh NPs, 99% water content (H2O:DMSO 99:1), 20 μM
Summary of the method: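 Peptide in DMSO was diluted with DMSO/deionized water mixtures to give a range of water contents. Nanoparticle formation was checked by UV–vis absorption and fluorescence spectra. Freshly made nanoparticles (99% water, 20 μM) were sized by DLS and by TEM with uranyl acetate staining.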

Row | Substance | structural transformation after treatment with HER2 protein [1] | time within which all mice died [2] | cell kill in tumour sections (H&E) (MCF-7/C6 tumour tissue) | diameter of nanoparticles [3]
1 | BP-FFVLK-PEG1000 [NPs3] | did not reveal any significant changes | ≤ 57 days | No significant cell kill was detected | 25–60 nm
2 | BP-GGAAK-PEG1000 [NPs4] | did not reveal any significant changes | ≤ 60 days | No significant cell kill was detected | around 20 nm
